Data taken from ChEMBL document CHEMBL4765307, “Design, synthesis and biological activity of novel 2,3,4,5-tetra-substituted thiophene derivatives as PI3Kα inhibitors with potent antitumor activity” (Eur J Med Chem, 2020).

What was measured:
[1] = molecular target: PI3-kinase p110-alpha/p85-alpha (Homo sapiens, UniProt P42336); experiment: Inhibition of His-tagged human full length PI3Kalpha coexpressed with p85 alpha in baculovirus expression system using PIP2 peptide as substrate incubated for 1 hr in presence ATP by Kinase-Glo assay
PI3-kinase p110-alpha/p85-alpha, sequence (P27986 whole entry): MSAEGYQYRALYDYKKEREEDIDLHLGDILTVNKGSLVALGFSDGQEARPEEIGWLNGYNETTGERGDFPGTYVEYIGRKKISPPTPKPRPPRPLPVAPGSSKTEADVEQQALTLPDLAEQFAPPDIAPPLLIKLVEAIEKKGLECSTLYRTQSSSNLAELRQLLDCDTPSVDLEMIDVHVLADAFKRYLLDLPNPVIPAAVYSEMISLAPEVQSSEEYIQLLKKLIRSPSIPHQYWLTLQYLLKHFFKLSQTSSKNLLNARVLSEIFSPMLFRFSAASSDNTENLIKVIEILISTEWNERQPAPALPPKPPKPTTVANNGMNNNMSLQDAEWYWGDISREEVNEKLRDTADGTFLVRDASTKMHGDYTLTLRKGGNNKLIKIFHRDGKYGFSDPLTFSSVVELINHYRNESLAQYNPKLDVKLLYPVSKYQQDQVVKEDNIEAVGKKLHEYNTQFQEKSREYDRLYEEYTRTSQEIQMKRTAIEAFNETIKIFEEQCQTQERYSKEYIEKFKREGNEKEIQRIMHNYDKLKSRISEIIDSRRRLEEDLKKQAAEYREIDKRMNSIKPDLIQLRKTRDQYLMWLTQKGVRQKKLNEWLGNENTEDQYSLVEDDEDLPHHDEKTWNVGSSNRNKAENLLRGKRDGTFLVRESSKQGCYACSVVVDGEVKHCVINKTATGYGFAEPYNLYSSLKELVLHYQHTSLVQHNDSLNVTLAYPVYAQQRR
PI3-kinase p110-alpha/p85-alpha, sequence (P42336 whole entry): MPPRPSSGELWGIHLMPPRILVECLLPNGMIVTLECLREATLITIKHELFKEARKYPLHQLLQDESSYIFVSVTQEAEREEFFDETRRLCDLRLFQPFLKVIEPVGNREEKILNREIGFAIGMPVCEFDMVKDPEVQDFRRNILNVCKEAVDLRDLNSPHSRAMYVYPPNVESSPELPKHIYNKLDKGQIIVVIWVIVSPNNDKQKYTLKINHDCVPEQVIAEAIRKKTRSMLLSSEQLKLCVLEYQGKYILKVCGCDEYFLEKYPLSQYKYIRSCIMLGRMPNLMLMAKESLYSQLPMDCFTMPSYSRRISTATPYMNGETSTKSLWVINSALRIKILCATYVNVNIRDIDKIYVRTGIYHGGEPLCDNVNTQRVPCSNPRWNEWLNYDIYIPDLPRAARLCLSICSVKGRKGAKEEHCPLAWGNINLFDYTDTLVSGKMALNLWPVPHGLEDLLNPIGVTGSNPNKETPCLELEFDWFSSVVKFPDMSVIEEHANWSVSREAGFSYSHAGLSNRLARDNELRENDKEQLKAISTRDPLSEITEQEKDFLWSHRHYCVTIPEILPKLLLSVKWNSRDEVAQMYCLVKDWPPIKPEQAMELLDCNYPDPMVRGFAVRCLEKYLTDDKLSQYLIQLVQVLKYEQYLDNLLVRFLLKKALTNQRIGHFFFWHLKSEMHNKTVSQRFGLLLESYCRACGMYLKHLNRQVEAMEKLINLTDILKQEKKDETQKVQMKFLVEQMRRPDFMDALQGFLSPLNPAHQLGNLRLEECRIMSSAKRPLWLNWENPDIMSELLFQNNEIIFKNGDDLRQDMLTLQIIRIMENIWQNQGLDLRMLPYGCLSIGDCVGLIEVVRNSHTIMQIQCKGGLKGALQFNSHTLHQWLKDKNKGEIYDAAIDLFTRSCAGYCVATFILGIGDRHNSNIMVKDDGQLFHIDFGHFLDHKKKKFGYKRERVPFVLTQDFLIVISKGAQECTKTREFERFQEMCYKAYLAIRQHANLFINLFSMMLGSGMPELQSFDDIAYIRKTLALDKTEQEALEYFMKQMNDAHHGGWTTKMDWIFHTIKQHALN

CYP2D6 = CYP2D6 (Homo sapiens, UniProt P10635); experiment: Inhibition of CYP2D6 in human liver microsomes using dextromethorphan as substrate at 10 uM preincubated for 10 mins followed by incubation with NADPH for 10 mins by LC- MS/MS analysis; format: ADME; conditions: probe dextromethorphan, time 20 min
CYP2D6, sequence (P10635 whole entry): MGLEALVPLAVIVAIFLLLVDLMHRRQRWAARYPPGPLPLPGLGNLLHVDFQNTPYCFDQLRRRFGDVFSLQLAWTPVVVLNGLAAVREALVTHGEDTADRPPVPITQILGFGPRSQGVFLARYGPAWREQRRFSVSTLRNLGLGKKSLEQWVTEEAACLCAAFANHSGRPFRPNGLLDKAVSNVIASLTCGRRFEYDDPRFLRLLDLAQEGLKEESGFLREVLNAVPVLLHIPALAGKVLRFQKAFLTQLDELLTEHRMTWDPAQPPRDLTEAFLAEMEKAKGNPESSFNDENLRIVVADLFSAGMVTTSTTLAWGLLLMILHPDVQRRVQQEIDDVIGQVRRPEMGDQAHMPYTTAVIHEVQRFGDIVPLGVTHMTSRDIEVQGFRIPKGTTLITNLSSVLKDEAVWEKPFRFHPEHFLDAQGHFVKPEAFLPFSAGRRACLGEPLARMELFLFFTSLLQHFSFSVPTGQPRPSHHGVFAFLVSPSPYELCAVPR
Summary of the method: (§1)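 Human liver microsomes 0.25 mg/mL with probe substrate (CYP1A2 10 µM phenacetin; CYP2D6 5 µM dextromethorphan; CYP3A4 2 µM midazolam), test compound 10 µM; 10 min preincubation at 37 °C, NADPH added (final 10 mM), 10 min at 37 °C; stopped with cold acetonitrile containing internal standards; LC-MS/MS.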

PI3K p110 beta/p85 alpha = PI3K p110 beta/p85 alpha (Homo sapiens, UniProt P42338); experiment: Inhibition of N-terminal His6-tagged human recombinant full length PI3Kbeta co-expressed with human recombinant full length P85alpha in baculovirus infected Sf21 cells using PIP2 peptide as substrate incubated for 1 hr in presence ATP by ADP-Glo Kinase Assay
PI3K p110 beta/p85 alpha, sequence (P27986 whole entry): as the sequence (P27986 whole entry) above
PI3K p110 beta/p85 alpha, sequence (P42338 whole entry): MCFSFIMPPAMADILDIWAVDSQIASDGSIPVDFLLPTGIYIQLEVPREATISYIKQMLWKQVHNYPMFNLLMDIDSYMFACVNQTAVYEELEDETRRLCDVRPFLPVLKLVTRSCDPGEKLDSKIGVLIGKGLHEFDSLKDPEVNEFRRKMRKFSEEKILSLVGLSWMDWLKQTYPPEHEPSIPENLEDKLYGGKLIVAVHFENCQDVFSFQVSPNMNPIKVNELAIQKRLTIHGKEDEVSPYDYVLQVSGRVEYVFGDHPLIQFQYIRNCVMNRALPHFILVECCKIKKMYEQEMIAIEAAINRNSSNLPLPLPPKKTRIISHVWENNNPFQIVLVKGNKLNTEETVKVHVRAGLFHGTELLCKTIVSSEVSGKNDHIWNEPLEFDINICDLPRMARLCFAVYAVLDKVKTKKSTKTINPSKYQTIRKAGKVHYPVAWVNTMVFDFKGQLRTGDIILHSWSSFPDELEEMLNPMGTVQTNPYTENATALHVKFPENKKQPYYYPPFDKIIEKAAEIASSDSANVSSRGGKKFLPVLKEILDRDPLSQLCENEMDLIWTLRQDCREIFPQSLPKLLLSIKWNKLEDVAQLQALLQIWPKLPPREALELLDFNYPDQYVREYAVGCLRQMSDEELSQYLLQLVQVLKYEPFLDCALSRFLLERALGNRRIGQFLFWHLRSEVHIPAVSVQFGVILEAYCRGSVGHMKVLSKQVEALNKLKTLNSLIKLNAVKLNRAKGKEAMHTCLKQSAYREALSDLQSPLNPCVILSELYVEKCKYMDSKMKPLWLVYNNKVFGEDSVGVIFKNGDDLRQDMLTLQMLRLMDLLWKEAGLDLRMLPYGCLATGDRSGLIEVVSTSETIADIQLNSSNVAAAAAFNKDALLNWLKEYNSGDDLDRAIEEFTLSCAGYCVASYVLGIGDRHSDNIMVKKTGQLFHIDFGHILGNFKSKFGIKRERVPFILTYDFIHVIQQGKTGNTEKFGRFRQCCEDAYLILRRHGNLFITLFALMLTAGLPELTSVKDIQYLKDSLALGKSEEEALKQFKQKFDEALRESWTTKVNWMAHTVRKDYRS
Summary of the method: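 ADP-Glo reagent 1 for 40 min, then reagent 2 with 60 min equilibration before reading. IC50 taken from inhibition curves; average of at least two runs.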

NCI-H1975 = experiment: Antiproliferative activity against human NCI-H1975 cells harboring PIK3CA mutation assessed as reduction in cell viability after 3 days by CellTiter-Glo luminescence assay; format: functional, cell-based; conditions: NCI-H1975, 72 h
Summary of the method: (§2)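 ATCC lines, 10% FBS: T47D, H1975, H460 in RPMI1640; U87MG in DMEM; A549 in F12K. Seeded 3×10^3 per well the day before, exposed to 3-fold serial dilutions or DMSO for 3 days at 37 °C, 5% CO2; CellTiter-Glo luminescence.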

CYP1A2 = molecular target: T1, CYP1A2 (Homo sapiens, UniProt P05177); experiment: Inhibition of CYP1A2 in human liver microsomes using phenacetin as substrate at 10 uM preincubated for 10 mins followed by incubation with NADPH for 10 mins by LC- MS/MS analysis; format: ADME; conditions: probe phenacetin, time 20 min; summary of the method: as §1
T1 sequence (P05177 whole entry): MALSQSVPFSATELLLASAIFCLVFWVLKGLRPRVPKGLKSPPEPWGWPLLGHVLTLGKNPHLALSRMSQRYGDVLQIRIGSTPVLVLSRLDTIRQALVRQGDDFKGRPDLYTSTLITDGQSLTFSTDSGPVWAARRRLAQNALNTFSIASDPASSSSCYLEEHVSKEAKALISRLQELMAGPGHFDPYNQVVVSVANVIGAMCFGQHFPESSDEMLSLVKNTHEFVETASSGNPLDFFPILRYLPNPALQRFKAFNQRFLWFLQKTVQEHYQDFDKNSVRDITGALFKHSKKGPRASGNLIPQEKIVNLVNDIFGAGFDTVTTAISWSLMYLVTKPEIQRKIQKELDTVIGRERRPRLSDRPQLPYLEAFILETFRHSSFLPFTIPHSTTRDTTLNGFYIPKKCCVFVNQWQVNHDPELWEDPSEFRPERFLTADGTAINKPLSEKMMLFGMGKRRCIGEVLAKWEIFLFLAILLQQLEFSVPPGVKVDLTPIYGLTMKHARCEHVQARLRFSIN

[2] = Metabolic stability in human liver microsomes assessed as parent compound remaining at 1 uM preincubated for 10 mins followed by incubation in phosphate buffer at pH 7.4 for 60 mins by LC-MS/MS analysis; format: ADME, Microsome; conditions: time 70 min, read-out: Stabilty
Summary of the method: (§3)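 Compound 1 µM with human or rat microsomes 0.5 mg/mL, preincubated 10 min at 37 °C in 100 mM potassium phosphate pH 7.4, 10 mM MgCl2; started with NADPH, sampled 0–60 min, quenched with cold acetonitrile, LC–MS/MS. A parallel no-NADPH control was run.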

A549 = experiment: Antiproliferative activity against human A549 cells assessed as reduction in cell viability after 3 days by CellTiter-Glo luminescence assay; format: functional, cell-based; conditions: A549, 72 h; summary of the method: as §2
[3] = molecular target: Voltage-gated inwardly rectifying potassium channel KCNH2 (Homo sapiens, UniProt Q12809); experiment: Inhibition of human ERG expressed in CHO cells assessed as inhibition of channel tail current at holding potential of -80 mV by Qpatch assay; format: cell-based
Voltage-gated inwardly rectifying potassium channel KCNH2, sequence (Q12809 whole entry, the tested form may be a part): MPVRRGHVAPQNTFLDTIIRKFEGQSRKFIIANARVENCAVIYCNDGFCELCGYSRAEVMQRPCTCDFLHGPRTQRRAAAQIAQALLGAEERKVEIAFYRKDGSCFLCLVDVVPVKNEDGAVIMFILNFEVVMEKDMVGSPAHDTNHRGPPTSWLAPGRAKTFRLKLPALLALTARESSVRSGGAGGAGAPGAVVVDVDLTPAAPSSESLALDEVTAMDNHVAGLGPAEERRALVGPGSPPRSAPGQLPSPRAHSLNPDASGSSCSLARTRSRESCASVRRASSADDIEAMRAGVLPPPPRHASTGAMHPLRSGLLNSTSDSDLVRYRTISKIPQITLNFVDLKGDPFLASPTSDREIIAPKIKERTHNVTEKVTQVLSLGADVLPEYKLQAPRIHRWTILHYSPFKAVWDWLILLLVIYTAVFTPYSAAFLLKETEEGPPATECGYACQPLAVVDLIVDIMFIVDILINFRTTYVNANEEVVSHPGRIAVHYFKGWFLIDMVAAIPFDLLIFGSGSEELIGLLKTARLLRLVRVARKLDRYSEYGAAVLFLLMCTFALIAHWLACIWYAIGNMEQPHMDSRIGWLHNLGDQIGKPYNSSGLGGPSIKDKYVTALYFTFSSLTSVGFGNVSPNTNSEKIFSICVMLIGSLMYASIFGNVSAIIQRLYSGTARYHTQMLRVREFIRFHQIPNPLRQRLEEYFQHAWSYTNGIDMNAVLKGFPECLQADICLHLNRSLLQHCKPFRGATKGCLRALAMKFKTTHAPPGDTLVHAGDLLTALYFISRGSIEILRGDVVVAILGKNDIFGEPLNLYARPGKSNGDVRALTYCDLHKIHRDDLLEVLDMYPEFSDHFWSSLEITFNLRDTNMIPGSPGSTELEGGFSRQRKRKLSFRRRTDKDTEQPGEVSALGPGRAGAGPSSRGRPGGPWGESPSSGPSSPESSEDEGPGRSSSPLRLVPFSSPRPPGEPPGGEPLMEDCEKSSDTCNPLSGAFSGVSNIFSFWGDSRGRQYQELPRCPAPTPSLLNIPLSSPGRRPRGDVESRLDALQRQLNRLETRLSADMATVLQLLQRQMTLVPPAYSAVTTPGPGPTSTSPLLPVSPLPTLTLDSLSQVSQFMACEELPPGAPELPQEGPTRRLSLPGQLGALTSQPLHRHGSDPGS
Summary of the method: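 CHO cells stably expressing hERG, QPatch in single-hole mode at room temperature, held at […]; each concentration superfused to steady-state block (three superimposable traces), washout between concentrations; cisapride as quality control.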

[4] = Half life in human liver microsomes at 1 uM by LC-MS/MS analysis; format: ADME, Microsome; summary of the method: as §3
[5] = molecular target: Serine/threonine-protein kinase mTOR (Homo sapiens, UniProt P42345); experiment: Inhibition of N-terminal FLAG-tagged human recombinant mTOR (1362 to end residues) using ULight-4E-BP1 (Thr37/46) peptide as substrate incubated for 1 hr in presence of ATP by Lance Ultra assay
Summary of the method: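 ULight-4E-BP1 (Thr37/46) peptide with 13 µM ATP; 1 h at room temperature. Stopped with EDTA quench buffer plus Eu-anti-phospho-4E-BP1, 15 min shake and 60 min equilibration, TR-FRET read. IC50 from inhibition curves; average of at least two runs.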

NCI-H460 = experiment: Antiproliferative activity against human NCI-H460 cells harboring PIK3CA mutation assessed as reduction in cell viability after 3 days by CellTiter-Glo luminescence assay; format: functional, cell-based; conditions: NCI-H460, 72 h; summary of the method: as §2
[6] = Half life in Sprague-Dawley rat at 5 mg/kg, iv measured after 24 hrs by LC-MS/MS analysis; format: ADME, organism-based; conditions: in vivo
Summary of the method: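 Male SD rats (n=6), single 5 mg/kg intravenous dose; heparinised blood at 0.083–24 h, centrifuged at 4 °C; plasma quantified by LC–MS/MS; noncompartmental parameters.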

[7] = Apparent permeability across basolateral to apical side in human Caco2 cells at 2 uM incubated for 2 hrs by LC-MS/MS analysis; format: ADME, cell-based; conditions: Caco-2
Summary of the method: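 Caco-2 monolayers grown 21–28 days; compound 2 µM both directions in duplicate, DMSO <1%; 2 h at 37 °C, 5% CO2 without shaking. Donor and receiver levels by LC/MS/MS; integrity by lucifer yellow. Papp = (dCr/dt)×Vr/(A×C0); efflux ratio = Papp(B-A)/Papp(A-B).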

[8] = molecular target: Phosphatidylinositol 4,5-bisphosphate 3-kinase catalytic subunit alpha isoform (Homo sapiens) (UniProt P42336); experiment: Inhibition of PI3Kalpha in human T47D cells assessed as inhibition of insulin-stimulated Akt phosphorylation at Ser473 residue at 0.3 uM preincubated for 2 hrs followed by incubation with insulin for 2 hrs by western blot analysis relative to control; format: cell-based; conditions: time 4.0 hrs
Phosphatidylinositol 4,5-bisphosphate 3-kinase catalytic subunit alpha isoform (Homo sapiens), sequence (P42336 whole entry, canonical isoform): as the sequence (P42336 whole entry) above
Summary of the method: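 T47D cells given compound at 37 °C for 2 h, then stimulated with 1 µg/mL insulin for 2 h; lysed in RIPA with protease/phosphatase inhibitors and 1 mM PMSF; BCA-normalised SDS-PAGE, PVDF blot probed overnight at 4 °C for total Akt and pAkt Ser473, infrared secondary detection.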

IC50 [1]: 9.2 nM
Ki [1]: 5.1 nM
inhibition at 10 min, 10 µM (CYP2D6): 28%
IC50 (PI3K p110 beta/p85 alpha): 108 nM
Ki (PI3K p110 beta/p85 alpha): 89 nM
IC50 (NCI-H1975): 1060 nM
inhibition at 10 min, 10 µM (CYP1A2): 27.8%
remaining at 1 h, 1 µM [2]: 47.8%
IC50 (A549): 3.84 µM
half-life at 1 µM [4]: 58.3 min
IC50 [5]: 1800 nM
IC50 (NCI-H460): 200 nM
half-life [6]: 119 min
Papp B→A at 2 h, 2 µM [7]: 8.4 ×10⁻⁶ cm/s
inhibition [8]: 59%
Structure (SMILES): N#Cc1c(N2CCOCC2)sc(-c2nc[nH]n2)c1-c1ccc(NC(=O)Nc2ccccc2Cl)cc1
IC50 [3]: > 30 µM
